Results as given in ChEMBL document CHEMBL1275442, “Pharmacokinetics and tissue distribution of anidulafungin in rats” (Antimicrob Agents Chemother, 2008).

Columns and labels:
[1] = tested on: Zone of skin; assay: Tmax in F344 rat skin assessed as total compound-derived radioactivity at 5 mg/kg, iv administered as single bolus dose […]; format: ADME, organism-based; set-up: dose 5 mg/kg, route intravenous; conditions: in vivo
Summary of the method: (§1)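 Male F344 rats, 10 to 11 weeks old and 223.6 to 243.8 g, got one iv dose of [14C]anidulafungin at 5 mg/kg over about 5 min. Blood, CSF, kidney, liver, lung, quadriceps, spleen and skin were sampled predose and at 0.083 to 72 h, 3 rats per time. Total radioactivity (parent plus metabolites) was measured by liquid scintillation counting. Parameters were noncompartmental, from a composite mean profile.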

[2] = tested on: Muscle tissue; assay: Drug level in Long Evans rat muscle assessed as radioactivity per gram of tissue at 5 mg/kg, iv administered as single bolus dose measured 0.5 hrs postdose by autoradiography; format: ADME, organism-based; set-up: dose 5 mg/kg, route intravenous; conditions: in vivo
Summary of the method: (§2)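 Male pigmented Long Evans (HsdBlu:LE) rats, 7.5 weeks old, 202 to 217 g, single iv [¹⁴C]anidulafungin; one rat per sampling time. Euthanized by isoflurane and cardiac-puncture exsanguination. Sagittal whole-body sections quantified by phosphorimaging autoradiography, single samples corrected for section thickness across multiple sections per tissue. Concentrations (μg eq/g drug-derived radioactivity) interpolated from least-squares standard curves per scan.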

[3] = tested on: Muscle tissue; assay: Half life in F344 rat muscle assessed as total compound-derived radioactivity at 5 mg/kg, iv administered as single bolus dose […]; format: ADME, organism-based; set-up: dose 5 mg/kg, route intravenous; conditions: in vivo; summary of the method: as §1
[4] = tested on: Zone of skin; assay: Drug level in Long Evans rat skin assessed as radioactivity per gram of tissue at 5 mg/kg, iv administered as single bolus dose measured 12 hrs postdose by autoradiography; format: ADME, organism-based; set-up: dose 5 mg/kg, route intravenous; conditions: in vivo
Summary of the method: (§3)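 Male pigmented Long Evans (HsdBlu:LE) rats, 7.5 weeks old and 202 to 217 g, got a single iv dose of [14C]anidulafungin at 5 mg/kg. One rat per time point (0.5, 6, 12, 24, 72, 168 h) was euthanised by isoflurane and cardiac-puncture exsanguination. Sagittal whole-body sections were quantified by phosphorimaging. Samples were thickness-corrected, and concentrations (μg eq/g) were interpolated from least-squares standard curves.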

[5] = Drug level in Long Evans rat eye assessed as radioactivity per gram of tissue at 5 mg/kg, iv administered as single bolus dose measured 168 hrs postdose by autoradiography; format: ADME, organism-based; set-up: dose 5 mg/kg, route intravenous; conditions: in vivo; summary of the method: as §2
[6] = tested on: Kidney; assay: Drug level in Long Evans rat kidney assessed as high disposition of radioactivity per gram of tissue at 5 mg/kg, iv administered as single bolus dose measured 24 hrs postdose by autoradiography; format: ADME, organism-based; set-up: dose 5 mg/kg, route intravenous; conditions: in vivo; summary of the method: as §2
[7] = tested on: Blood; assay: Drug level in Long Evans rat blood assessed as radioactivity per gram of tissue at 5 mg/kg, iv administered as single bolus dose measured 12 hrs postdose by autoradiography; format: ADME, organism-based; set-up: dose 5 mg/kg, route intravenous; conditions: in vivo; summary of the method: as §2
[8] = tested on: Liver; assay: Drug level in Long Evans rat liver assessed as high disposition of radioactivity per gram of tissue at 5 mg/kg, iv administered as single bolus dose measured 24 hrs postdose by autoradiography; format: ADME, organism-based; set-up: dose 5 mg/kg, route intravenous; conditions: in vivo; summary of the method: as §2
[9] = tested on: Zone of skin; assay: AUC (0 to infinity) in F344 rat skin assessed as total compound-derived radioactivity per gram of tissue at 5 mg/kg, iv administered as single bolus dose […]; format: ADME, organism-based; set-up: time infinity, dose 5 mg/kg, route intravenous; conditions: in vivo
Summary of the method: (§4)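 Same F344 study: single 5 mg/kg IV [¹⁴C]anidulafungin given over about 5 min. Total drug-derived radioactivity (parent plus metabolites) counted by liquid scintillation, in […]. Noncompartmental analysis of the composite mean profile.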

[10] = Cmax in F344 rat plasma at 5 mg/kg, iv administered as single bolus dose after 5 min by HPLC method; format: ADME, organism-based; set-up: dose 5 mg/kg, route intravenous
Summary of the method: (§5)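 Male F344 rats, 10–11 weeks, 223.6–243.8 g, given one IV dose of [¹⁴C]anidulafungin, 5 mg/kg, over about 5 min. Tissues and blood sampled at 0.083–72 h (n = 3 rats per time). Parent drug measured by HPLC; LLOQ/ULOQ were 20/5,120 ng/ml for plasma and 220/56,320 ng/g for tissue. Noncompartmental parameters taken from the composite mean profile.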

[11] = tested on: Kidney; assay: Drug level in Long Evans rat kidney assessed as low disposition of radioactivity per gram of tissue at 5 mg/kg, iv administered as single bolus dose measured 6 hrs postdose by autoradiography; format: ADME, organism-based; set-up: dose 5 mg/kg, route intravenous; conditions: in vivo; summary of the method: as §2
[12] = tested on: Spleen; assay: AUC (0 to 24 hrs) in F344 rat spleen at 5 mg/kg, iv administered as single bolus dose; format: ADME, organism-based; set-up: time < 24 hr, dose 5 mg/kg, route intravenous; conditions: in vivo; summary of the method: as §5
[13] = tested on: Spleen; assay: Cmax in F344 rat spleen assessed as total compound-derived radioactivity per gram of tissue at 5 mg/kg, iv administered as single bolus dose after 30 mins […]; format: ADME, organism-based; set-up: dose 5 mg/kg, route intravenous; conditions: in vivo, 0.5 h; summary of the method: as §4
[14] = tested on: Liver; assay: Drug level in Long Evans rat liver assessed as low disposition of radioactivity per gram of tissue at 5 mg/kg, iv administered as single bolus dose measured 168 hrs postdose by autoradiography; format: ADME, organism-based; set-up: dose 5 mg/kg, route intravenous; conditions: in vivo; summary of the method: as §2
[15] = tested on: Kidney; assay: AUC (0 to infinity) in F344 rat kidney at 5 mg/kg, iv administered as single bolus dose; format: ADME, organism-based; set-up: time infinity, dose 5 mg/kg, route intravenous; conditions: in vivo; summary of the method: as §5
[16] = Drug level in Long Evans rat eye assessed as radioactivity per gram of tissue at 5 mg/kg, iv administered as single bolus dose measured 0.5 hrs postdose by autoradiography; format: ADME, organism-based; set-up: dose 5 mg/kg, route intravenous; conditions: in vivo; summary of the method: as §2
[17] = tested on: Lung; assay: AUC (0 to infinity) in F344 rat lung assessed as total compound-derived radioactivity per gram of tissue at 5 mg/kg, iv administered as single bolus dose […]; format: ADME, organism-based; set-up: dose 5 mg/kg, route intravenous, time infinity; conditions: in vivo; summary of the method: as §4
[18] = tested on: Lung; assay: Drug level in Long Evans rat lung assessed as radioactivity per gram of tissue at 5 mg/kg, iv administered as single bolus dose measured 24 hrs postdose by autoradiography; format: ADME, organism-based; set-up: dose 5 mg/kg, route intravenous; conditions: in vivo; summary of the method: as §2
[19] = tested on: Spleen; assay: Drug level in Long Evans rat spleen assessed as radioactivity per gram of tissue at 5 mg/kg, iv administered as single bolus dose measured 24 hrs postdose by autoradiography; format: ADME, organism-based; set-up: dose 5 mg/kg, route intravenous; conditions: in vivo; summary of the method: as §3
[20] = tested on: Cerebrospinal fluid; assay: Drug level in Long Evans rat cerebrospinal fluid assessed as radioactivity per gram of tissue at 5 mg/kg, iv administered as single bolus dose measured 168 hrs postdose by autoradiography; format: ADME, organism-based; set-up: dose 5 mg/kg, route intravenous; conditions: in vivo; summary of the method: as §2
[21] = tested on: Liver; assay: Cmax in F344 rat liver assessed as total compound-derived radioactivity per gram of tissue at 5 mg/kg, iv administered as single bolus dose […]; format: ADME, organism-based; set-up: dose 5 mg/kg, route intravenous; conditions: in vivo; summary of the method: as §4
[22] = tested on: Muscle tissue; assay: Drug level in Long Evans rat muscle assessed as radioactivity per gram of tissue at 5 mg/kg, iv administered as single bolus dose measured 12 hrs postdose by autoradiography; format: ADME, organism-based; set-up: dose 5 mg/kg, route intravenous; conditions: in vivo; summary of the method: as §2
[23] = Tmax in F344 rat skin at 5 mg/kg, iv administered as single bolus dose by HPLC method; format: ADME, organism-based, Zone of skin; set-up: dose 5 mg/kg, route intravenous
Summary of the method: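 F344 males, 10 to 11 weeks old and 223.6 to 243.8 g, got a single 5 mg/kg iv dose of [14C]anidulafungin over about 5 min. Plasma and tissues were collected predose and at 0.083 to 72 h, n = 3 per time point. Parent drug was quantified by HPLC-UV, with LLOQ/ULOQ of 20/5,120 ng/ml in plasma and 220/56,320 ng/g in tissue. Noncompartmental parameters came from a composite mean concentration-time profile.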

[24] = tested on: Spleen; assay: Drug level in Long Evans rat spleen assessed as radioactivity per gram of tissue at 5 mg/kg, iv administered as single bolus dose measured 12 hrs postdose by autoradiography; format: ADME, organism-based; set-up: dose 5 mg/kg, route intravenous; conditions: in vivo; summary of the method: as §3
[25] = tested on: Liver; assay: Drug level in Long Evans rat liver assessed as high disposition of radioactivity per gram of tissue at 5 mg/kg, iv administered as single bolus dose measured 168 hrs postdose by autoradiography; format: ADME, organism-based; set-up: dose 5 mg/kg, route intravenous; conditions: in vivo; summary of the method: as §2
[26] = tested on: Plasma; assay: Cmax in F344 rat plasma assessed as total compound-derived radioactivity per gram of tissue at 5 mg/kg, iv administered as single bolus dose after 5 mins by HPLC method; format: ADME, organism-based; set-up: dose 5 mg/kg, route intravenous; conditions: in vivo; summary of the method: as §4

## CCCCCOc1ccc(-c2ccc(-c3ccc([14C](=O)N[C@H]4C[C@@H](O)[C@@H](O)NC(=O)[C@@H]5[C@@H](O)[C@@H](C)CN5C(=O)[C@H]([C@@H](C)O)NC(=O)[C@H]([C@H](O)[C@@H](O)c5ccc(O)cc5)NC(=O)[C@@H]5C[C@@H](O)CN5C(=O)[C@H]([C@@H](C)O)NC4=O)cc3)cc2)cc1 [14C-ANIDULAFUNGIN]
[1]
  Tmax: 60 min
[2]
  Drug uptake: 3.45 ugequiv
[3]
  t1/2: 37.5 h
[4]
  Drug uptake: 5.34 ugequiv
[5]
  Drug uptake: 0.6 ugequiv
[6]
  Drug uptake: 12.57 ugequiv
[7]
  Drug uptake: 2.55 ugequiv
[8]
  Drug uptake: 29.63 ugequiv
[9]
  AUC: 326.92 ugequiv.hr/g
[10]
  Cmax: 5250 ng/mL
[11]
  Drug uptake: 8.45 ugequiv
[12]
  AUC: 490.36 µg·h/g
[13]
  Cmax: 30.92 ugequiv/g
[14]
  Drug uptake: 1.83 ugequiv
[15]
  AUC: 658.93 µg·h/g
[16]
  Drug uptake: 1.17 ugequiv
[17]
  AUC: 1341.95 ugequiv.hr/g
[18]
  Drug uptake: 8.05 ugequiv
[19]
  Drug uptake: 10.25 ugequiv
[20]
  Drug uptake: 2.18 ugequiv
[21]
  Cmax: 24.28 ugequiv/g
[22]
  Drug uptake: 1.39 ugequiv
[23]
  Tmax: 30 min
[24]
  Drug uptake: 11.48 ugequiv
[25]
  Drug uptake: 4.27 ugequiv
[26]
  Cmax: 7.57 ugequiv/g
